According to ChEMBL document CHEMBL1138479, “Synthesis and antiplasmodial activity of aminoalkylamino-substituted neocryptolepine derivatives” (J Med Chem, 2009):
Active and inactive are the calls of the source. No cut-off for these calls is given here.

Tests used:
Nucleic Acid = experiment: Binding affinity to DNA assessed as intercalation after 24 hrs by DNA-methyl green assay; type: nucleic-acid assay
Outline: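 DNA-methyl green reagent (20 mg in 100 mL 0.05 M Tris HCl pH 7.5 with 7.5 mM MgSO4, stirred 24 h at 37 °C) was added to dried compound. A620 was read at 0 and after 24 h at 25 °C. […] Cryptolepine was the positive control.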

MRC5 = experiment: Cytotoxicity against human MRC5 cells; type: cell-based
Outline: (§1)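 MRC-5 SV2 fibroblasts were kept in MEM with 20 mM L-glutamine and 5% FCS at 37 °C, 5% CO2. Cells were seeded at 10⁴/well onto prediluted compounds and incubated 72 h. Viability was read fluorimetrically after resazurin addition.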

[1] = Cytotoxicity against human MRC5 SV2 cells after 72 hrs by resazurin-based fluorometric assay; type: cell-based; details: MRC5, 72 h; outline: as §1
[2] = Selectivity index, ratio of IC50 for human MRC5 SV2 cells to IC50 for chloroquine-sensitive Plasmodium falciparum Ghana; type: toxicity, cell-based; details: read-out: Ratio IC50
[3] = molecular target: T1, Histidine-rich protein PFHRP-II (Plasmodium falciparum, UniProt P05227); experiment: Inhibition of beta-hematin formation after 18 hrs by microtiter plate assay; type: functional
T1 sequence (P05227 whole entry): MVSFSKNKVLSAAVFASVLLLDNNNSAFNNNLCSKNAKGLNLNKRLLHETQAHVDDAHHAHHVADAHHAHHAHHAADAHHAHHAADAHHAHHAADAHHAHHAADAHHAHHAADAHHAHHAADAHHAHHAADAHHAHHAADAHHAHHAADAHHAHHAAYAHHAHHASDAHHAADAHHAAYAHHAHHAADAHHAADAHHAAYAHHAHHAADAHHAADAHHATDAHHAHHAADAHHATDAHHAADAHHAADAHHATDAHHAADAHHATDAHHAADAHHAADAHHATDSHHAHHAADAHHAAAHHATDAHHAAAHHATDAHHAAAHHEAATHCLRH

Plasmodium falciparum = experiment: Antiplasmodial activity against chloroquine-sensitive Plasmodium falciparum Ghana in human erythrocytes after 72 hrs by Malstat assay; type: functional, organism-based
Outline: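 P. falciparum Ghana strain grown in human erythrocytes in RPMI-1640 at 37 °C under 3% O2, 4% CO2, 93% N2. Exposure to compounds lasted 72 h. Multiplication was read by Malstat with absorbance at 655 nm, and % growth inhibition was taken against negative blanks.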

Plasmodium berghei [4] = experiment: Antiplasmodial activity as reduced parasitaemia against chloroquine-sensitive Plasmodium berghei ANKA infected Swiss mice (Mus musculus) at 20 mg/kg intraperitoneal dose 4-6 hrs post infection on day 4; type: functional, organism-based; design: dose 20 mg/kg
Outline: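 Mice infected ip with P. berghei ANKA-infected erythrocytes (4 × 10⁸) received the compound intraperitoneally. Parasitaemia was counted on Giemsa-stained blood smears on days 4 and 7.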

[5] = Toxicity in Swiss mice (Mus musculus) infected with chloroquine-sensitive Plasmodium berghei ANKA assessed as mortality at 50 mg/kg, intraperitoneally administered 4 to 6 hrs after infection for 5 consecutive days measured within 7 days of postinfection; type: organism-based; design: dose 50 mg/kg, route intraperitoneal; details: in vivo, ip, read-out: Activity
Outline: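 Swiss mice were infected intraperitoneally with 4 × 10⁸ erythrocytes carrying chloroquine-sensitive P. berghei ANKA. They were dosed intraperitoneally at 50 mg/kg daily for five consecutive days. Parasitaemia was read on Giemsa-stained blood smears on days 4 and 7.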

Plasmodium berghei [6] = experiment: Antiplasmodial activity as reduced parasitaemia against chloroquine-sensitive Plasmodium berghei ANKA infected Swiss mice (Mus musculus) at 50 mg/kg intraperitoneal dose 4-6 hrs post infection on day 4; type: functional; design: scale not given: the % may be the effect or the level left
Outline: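 Swiss mice were infected ip with 4 × 10⁸ P. berghei ANKA-infected erythrocytes. Treatment was ip at 50 mg/kg daily for five consecutive days. Parasitaemia was scored on Giemsa-stained blood smears on days 4 and 7.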

[7] = molecular target: T2, Histidine-rich protein PFHRP-II (Plasmodium falciparum) (UniProt P05227); experiment: (§2) Inhibition of beta-hematin formation at 5 milliequivalent after 18 hrs by microtiter plate assay; type: functional
T2 sequence (whole entry): T1 sequence (P05227 whole entry)

[8] = molecular target: T1, Histidine-rich protein PFHRP-II; experiment: as §2; type: functional

| SMILES | IC50 (Nucleic Acid) | IC50 (MRC5) | IC50 [1] | selectivity ratio [2] | IC50 [3] | IC50 (Plasmodium falciparum) | Activity (Plasmodium berghei [4]) | mortality at 7 days [5] | Activity (Plasmodium berghei [6]) | inhibition [7] | IC50 [8] |
| --- | --- | --- | --- | --- | --- | --- | --- | --- | --- | --- | --- |
| Cn1c2nc3ccccc3c-2cc2cc(Br)ccc21 | > 400 µM | > 32 µM | > 32 µM | > 5 | 1.77 milliequivalent | – | – | – | – | – | – |
| Cn1c2nc3ccccc3c-2c(Cl)c2ccccc21 [11-CHLORONEOCRYPTOLEPINE] | – | – | 5 µM | < 0.08 | – | > 64 µM | – | – | – | – | – |
| CCN(CC)CCCC(C)Nc1c2c3ccccc3nc-2n(C)c2ccc(Cl)cc12 (stereo not drawn) | > 1000 µM | – | 29 µM | 674 | – | 0.043 µM | inactive | 50% | 100% | < 20% | – |
| CCN(CC)CCCC(C)Nc1c2cc(Cl)ccc2nc2[nH]c3ccccc3c12 (stereo not drawn) | > 1000 µM | – | > 64 µM | > 533 | 2.3 milliequivalent | 0.12 µM | – | – | inactive | – | – |
| CCN(CC)CCCC(C)Nc1ccc2nc3n(C)c4ccccc4cc-3c2c1 (stereo not drawn) | 446 µM | – | 16 µM | 114 | – | 0.14 µM | – | – | – | < 20% | – |
| Cn1c2nc3ccccc3c-2c(N2CCC(N3CCCCC3)CC2)c2cc(Cl)ccc21 | 180 µM | – | 4.4 µM | 2 | – | 2.46 µM | – | – | – | – | Not Active |
| CCN1CCCC1CNc1c2c3ccccc3nc-2n(C)c2ccc(Cl)cc12 (stereo not drawn) | 645 µM | – | 0.4 µM | > 2 | – | < 0.25 µM | – | – | – | – | Not Active |
| CCN1CCCC1CNc1c2cc(Cl)ccc2nc2[nH]c3ccccc3c12 (stereo not drawn) | > 1000 µM | – | 15 µM | 39 | 1.53 milliequivalent | 0.38 µM | – | – | – | – | – |
| Clc1ccc2c(Cl)c3c(nc2c1)[nH]c1ccccc13 | > 1000 µM | – | > 64 µM | – | – | > 64 µM | – | – | – | – | Not Active |
| OCCN1CCN(c2c3cc(Cl)ccc3nc3[nH]c4ccccc4c23)CC1 | > 1000 µM | – | 2 µM | 0.9 | 2 milliequivalent | 2.34 µM | – | – | – | – | – |
| CCN(CC)CCCC(C)Nc1c2ccc(Cl)cc2nc2[nH]c3ccccc3c12 (stereo not drawn) | > 1000 µM | – | 15 µM | 107 | 4.43 milliequivalent | 0.14 µM | – | – | – | – | – |
| Clc1ccc2nc3[nH]c4ccccc4c3c(N3CCC(N4CCCCC4)CC3)c2c1 | > 1000 µM | – | 2 µM | > 8 | 2.2 milliequivalent | < 0.25 µM | – | – | – | – | – |
| Clc1ccc2nc3[nH]c4ccccc4c3c(NCCN3CCCC3)c2c1 | > 1000 µM | – | > 64 µM | > 21 | 5.4 milliequivalent | 3 µM | – | – | – | – | – |
| Clc1ccc2nc3[nH]c4ccccc4c3c(Cl)c2c1 | > 1000 µM | – | > 64 µM | – | – | > 64 µM | – | – | – | – | Not Active |
| CN(C)CCNc1c2c3ccccc3nc-2n(C)c2ccc(Cl)cc12 | 164 µM | – | < 0.25 µM | – | – | < 0.25 µM | – | – | – | – | Not Active |
| CN1CCN(c2c3c4ccccc4nc-3n(C)c3ccc(Cl)cc23)CC1 | 358 µM | – | 1 µM | 0.5 | – | 2.1 µM | – | – | – | – | Not Active |
| CN(C)CCNc1c2cc(Cl)ccc2nc2[nH]c3ccccc3c12 | > 1000 µM | – | > 64 µM | > 160 | 3.68 milliequivalent | 0.4 µM | – | – | – | – | – |
| Cn1c2nc3ccccc3c-2cc2ccccc21 [NEOCRYPTOLEPINE] | – | – | 11 µM | 0.4 | 5.97 milliequivalent | – | – | – | – | – | – |
| Cn1c2nc3ccccc3c-2c(NCCN2CCCC2)c2cc(Cl)ccc21 | 186 µM | – | < 0.25 µM | – | – | < 0.25 µM | – | – | – | – | Not Active |

| SMILES | IC50 (Nucleic Acid) | IC50 (MRC5) | IC50 [1] | selectivity ratio [2] | IC50 [3] | IC50 (Plasmodium falciparum) | Activity (Plasmodium berghei [4]) | mortality at 7 days [5] | Activity (Plasmodium berghei [6]) | inhibition [7] | IC50 [8] |
| --- | --- | --- | --- | --- | --- | --- | --- | --- | --- | --- | --- |
| CCN(CC)CCCC(C)Nc1c2c3ccccc3nc-2n(C)c2cccc(Cl)c12 (stereo not drawn) | > 1000 µM | – | 21 µM | 60 | – | 0.35 µM | – | – | – | < 20% | – |
| Cn1c2nc3ccccc3c-2c(Cl)c2cc(Cl)ccc21 | > 1000 µM | – | > 64 µM | – | – | > 64 µM | – | – | – | – | Not Active |
| Clc1ccc2nc3[nH]c4ccccc4c3c(NCCN3CCOCC3)c2c1 | > 1000 µM | – | > 64 µM | > 2 | – | 33 µM | – | – | – | – | Not Active |
| CCN(CC)CCCC(C)Nc1c2c3ccccc3nc-2n(C)c2cc(Cl)ccc12 (stereo not drawn) | 248 µM | – | 14 µM | 108 | 5.25 milliequivalent | 0.13 µM | – | – | – | – | – |
| CCN(CC)CCCC(C)Nc1ccc2c3cc4ccccc4n(C)c-3nc2c1 (stereo not drawn) | 219 µM | – | 18 µM | 1800 | 4.4 milliequivalent | 0.01 µM | – | – | – | – | – |
| Clc1cccc2nc3[nH]c4ccccc4c3c(Cl)c12 | > 1000 µM | – | > 64 µM | – | – | > 64 µM | – | – | – | – | Not Active |
| CCN(CC)CCCC(C)Nc1c2c(Cl)cccc2nc2[nH]c3ccccc3c12 (stereo not drawn) | > 1000 µM | – | 20 µM | 17 | 3.05 milliequivalent | 1.2 µM | – | – | – | – | – |
| Cn1c2nc3ccc(Cl)cc3c-2cc2ccccc21 | > 1000 µM | – | > 64 µM | > 2 | 1.23 milliequivalent | 29 µM | – | – | – | – | – |
| Cn1c2nc3ccccc3c-2cc2ccc(Cl)cc21 | – | – | 21 µM | 0.5 | – | 41.1 µM | – | – | – | – | – |
| CCN(CC)CCCC(C)Nc1ccc2cc3c4ccccc4nc-3n(C)c2c1 (stereo not drawn) | – | – | 16 µM | 1070 | – | 0.015 µM | – | – | – | – | – |
| Cn1c2nc3ccccc3c-2c(N2CCN(CCO)CC2)c2cc(Cl)ccc21 | 376 µM | – | 0.82 µM | 0.4 | – | 2.28 µM | – | – | – | – | Not Active |
| CCN(CC)CCCC(C)Nc1c2c3ccccc3nc-2n(C)c2ccccc12 (stereo not drawn) | 312 µM | – | 20 µM | 32 | 4.11 milliequivalent | 0.62 µM | – | – | – | – | – |
| Cn1c2nc3ccccc3c-2c(NCCN2CCOCC2)c2cc(Cl)ccc21 | 118 µM | – | 0.37 µM | 0.5 | – | 0.69 µM | – | – | – | – | Not Active |
| Cn1c2nc3ccccc3c-2c(Cl)c2c(Cl)cccc21 | > 1000 µM | – | 34 µM | 0.9 | – | 39 µM | – | – | – | – | Not Active |
| Cn1c2nc3ccccc3c-2c(Cl)c2ccc(Cl)cc21 | – | – | 27 µM | < 0.4 | 1.14 milliequivalent | > 64 µM | – | – | – | – | – |
| CCN(CC)CCCC(C)Nc1ccc2c(c1)cc1c3ccccc3nc-1n2C (stereo not drawn) | 128 µM | – | 7.2 µM | 240 | 1.45 milliequivalent | 0.03 µM | – | – | – | – | – |
| Cn1c2nc3ccccc3c-2cc2cc(Cl)ccc21 | > 1000 µM | – | > 64 µM | > 1 | 1.31 milliequivalent | 52 µM | – | – | – | – | – |
| Cn1c2nc3cc(Cl)ccc3c-2cc2ccccc21 | > 1000 µM | – | > 64 µM | – | 1.55 milliequivalent | > 64 µM | – | – | – | – | – |
| CN1CCN(c2c3cc(Cl)ccc3nc3[nH]c4ccccc4c23)CC1 | > 1000 µM | – | 3 µM | 1 | 2.09 milliequivalent | 2.46 µM | – | – | – | – | – |
